# Measured values from ChEMBL document CHEMBL3612009, “Synthesis and structure-activity relationship study of a new series of antiparasitic aryloxyl thiosemicarbazones inhibiting Trypanosoma cruzi cruzain” (Eur J Med Chem, 2015).
# Active and inactive are the calls of the source. The calls are words filed in the database; no cut-off is given here.
# Columns and labels:
# Trypanosoma cruzi [1] = experiment: Antiparasitic activity against epimastigotes of Trypanosoma cruzi Dm28c assessed as reduction of parasite count after 5 days; format: functional; conditions: 120 h
# Trypanosoma cruzi [2] = experiment: Antiparasitic activity against trypomastigotes of Trypanosoma cruzi Y assessed as reduction of parasite count after 24 hrs; format: functional
# [3] = Cytotoxicity against BALB/c mouse splenocytes assessed as maximum non-toxic concentration by measuring [3H]-thymidine incorporation after 24 hrs by liquid scintillation counting; format: cell-based, Splenocyte
# How it was run: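 BALB/c splenocytes, 5 x 10^6 cells/well, given compounds at 1.23, 3.7, 33.33 and 100 µg/mL, 1% DMSO final, triplicate; 24 h at 37 °C, 5% CO2. Then 1.0 µCi [3H]-thymidine added; cells harvested and counted by liquid scintillation. Highest non-cytotoxic concentration taken from % incorporation.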
# Trypanosoma cruzi [4] = experiment: Antitrypanosomal activity against amastigote and trypomastigote forms of Trypanosoma cruzi Tulahuen expressing beta-galactosidase gene infected in mouse L-929 cells assessed as inhibition of parasite growth after 7 days by colorimetric betagalactosidase assay; format: functional, organism-based; conditions: L929, 168 h
# [5] = Cytotoxicity against mouse L929 cells assessed as cell viability after 96 hrs by alamarBlue assay; format: cell-based
# How it was run: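 Uninfected L-929 cells at the same cell number and timing as the beta-galactosidase assay; increasing concentrations starting at the T. cruzi IC50, quadruplicate. After 96 h, alamarBlue added; absorbance at 570 and 600 nm read 6 h later. Viability as % reduction versus untreated; CC50 by linear interpolation.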
# [6] = Selectivity index, ratio of CC50 for mouse L929 cells to IC50 for amastigote and trypomastigote forms of Trypanosoma cruzi Tulahuen; format: functional
# How it was run: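 SI = CC50 in uninfected L-929 fibroblasts (alamarBlue, 96 h) divided by IC50 against intracellular amastigote/trypomastigote forms (beta-galactosidase assay, 7 days).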
# [7] = biological target: Cruzipain (Trypanosoma cruzi) (UniProt P25779); experiment: Inhibition of Trypanosoma cruzi catalytic activity of cruzain using Z-FR-AMC as substrate at 50 uM after 10 mins by fluorescence assay
# Trypanosoma cruzi [8] = experiment: Antitrypanosomal activity against amastigote and trypomastigote forms of Trypanosoma cruzi Tulahuen expressing beta-galactosidase gene infected in mouse L-929 cells assessed as inhibition of parasite growth at 100 uM after 7 days by colorimetric betagalactosidase assay; format: functional; conditions: L929, 168 h
# Trypanosoma cruzi [9] = experiment: Antiparasitic activity against trypomastigotes of Trypanosoma cruzi Y assessed as induction of parasite death at 5 uM after 24 hrs using propidium iodide staining after 24 hrs by flow cytometry analysis; format: functional
# How it was run: (§1)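 Y strain trypomastigotes (4x10^5) in RPMI-1640 with 10% FBS, exposed to test agent for 24 h at 37 °C, 5% CO2; then stained with propidium iodide and analysed by flow cytometry, at least 10,000 events. Read-out is % PI-positive cells versus untreated parasites; Triton X-100 as positive control. Two independent experiments, each concentration in duplicate.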
# Trypanosoma cruzi [10] = experiment: Antiparasitic activity against trypomastigotes of Trypanosoma cruzi Y assessed as induction of parasite death at 0.5 uM after 24 hrs using propidium iodide staining after 24 hrs by flow cytometry analysis; format: functional; how it was run: as §1
# Trypanosoma cruzi [11] = experiment: Antiparasitic activity against trypomastigotes of Trypanosoma cruzi Y assessed as induction of parasite death after 24 hrs using propidium iodide staining after 24 hrs by flow cytometry analysis; format: functional, organism-based
# How it was run: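 Y strain trypomastigotes (4x10^5) in RPMI-1640 + 10% FBS exposed to 0.5 or 5.0 µM of each thiosemicarbazone, benznidazole 25 µM, or Triton X-100, for 24 h at 37 °C, 5% CO2. Then PI-stained and read by flow cytometry, at least 10,000 events. Two independent experiments, duplicates.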
# Trypanosoma cruzi [12] = experiment: Antiparasitic activity against trypomastigotes of Trypanosoma cruzi Y assessed as induction of parasite death at 25 uM after 24 hrs using propidium iodide staining after 24 hrs by flow cytometry analysis; format: functional; how it was run: as §1
# [13] = biological target: Cruzipain (Trypanosoma cruzi) (UniProt P25779); experiment: Inhibition of Trypanosoma cruzi catalytic activity of cruzain using Z-FR-AMC as substrate at 100 uM after 10 mins by fluorescence assay
# Cruzipain = Cruzipain (Trypanosoma cruzi, UniProt P25779); experiment: Inhibition of Trypanosoma cruzi catalytic activity of cruzain using Z-FR-AMC as substrate after 10 mins by fluorescence assay
# Cruzipain, sequence (P25779 whole entry): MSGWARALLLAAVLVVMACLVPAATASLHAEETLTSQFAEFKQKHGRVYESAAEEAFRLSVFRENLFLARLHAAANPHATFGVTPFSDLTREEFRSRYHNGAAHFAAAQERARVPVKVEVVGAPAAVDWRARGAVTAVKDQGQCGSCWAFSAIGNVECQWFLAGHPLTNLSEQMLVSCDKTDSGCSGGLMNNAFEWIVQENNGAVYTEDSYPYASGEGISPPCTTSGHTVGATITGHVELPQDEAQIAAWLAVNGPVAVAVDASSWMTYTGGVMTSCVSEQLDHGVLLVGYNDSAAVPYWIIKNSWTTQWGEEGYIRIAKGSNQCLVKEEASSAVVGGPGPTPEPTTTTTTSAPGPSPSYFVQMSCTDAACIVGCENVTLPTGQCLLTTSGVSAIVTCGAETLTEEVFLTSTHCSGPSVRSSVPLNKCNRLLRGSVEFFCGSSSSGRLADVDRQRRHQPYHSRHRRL
# Cruzipain (Trypanosoma cruzi), sequence (P25779 123-467 limits assumed): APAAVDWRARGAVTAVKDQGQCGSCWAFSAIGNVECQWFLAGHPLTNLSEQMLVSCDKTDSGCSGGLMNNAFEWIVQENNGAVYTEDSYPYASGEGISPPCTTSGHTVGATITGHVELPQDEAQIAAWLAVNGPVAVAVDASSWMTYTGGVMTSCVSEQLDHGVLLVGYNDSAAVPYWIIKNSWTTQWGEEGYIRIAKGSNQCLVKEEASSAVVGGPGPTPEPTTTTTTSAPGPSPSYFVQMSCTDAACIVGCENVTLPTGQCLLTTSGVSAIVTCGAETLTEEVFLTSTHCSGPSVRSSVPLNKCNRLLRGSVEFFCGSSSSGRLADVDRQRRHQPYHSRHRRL
SMILES,IC50 (Trypanosoma cruzi [1]),CC50 (Trypanosoma cruzi [2]),MNTC at 24 h [3],IC50 (Trypanosoma cruzi [4]),CC50 at 96 h [5],Ratio CC50/IC50 [6],inhibition [7],inhibition at 100 µM (Trypanosoma cruzi [8]),Activity (Trypanosoma cruzi [9]),Activity (Trypanosoma cruzi [10]),inhibition (Trypanosoma cruzi [11]),Activity (Trypanosoma cruzi [12]),inhibition [13],IC50 (Cruzipain)
CC(C)c1ccc(OC/C(=N\NC(N)=S)c2ccc(Br)cc2)cc1,3.8 µM,2.9 µM,> 246 µM,12.3 µM,24.6 µM,2,49.7%,> 70%,42.2%,2.3%,Dose-dependent effect,–,–,–
O=C(Cn1ccnc1[N+](=O)[O-])NCc1ccccc1 [BENZNIDAZOLE],–,6.2 µM,–,–,–,625,–,–,4.2%,–,–,56.4%,–,–
C/C(=N\NC(N)=S)C(C)Oc1ccccc1-c1ccccc1 (stereo not drawn),–,–,–,–,–,–,–,–,–,–,–,–,inactive,–
CC(=O)Nc1ccc(OC(C)/C(C)=N/NC(N)=S)cc1 (stereo not drawn),–,–,–,–,–,–,–,–,–,–,–,–,inactive,–
NC(=S)N/N=C(\COc1ccc(Cl)c(Cl)c1)c1ccc(Br)cc1,1.8 µM,3 µM,< 2.3 µM,8.3 µM,23.1 µM,2.8,99.1%,> 70%,44.9%,2.3%,–,–,–,0.008 µM
